Test results taken from paper PMC6675461 (Bioorganic & medicinal chemistry, 2009).
Where two headings read alike, the source gives them in different places. Each block holds one molecule with its values, some of them ahead of it.

How the values were obtained:
LNCaP cells [1] = assay: Flow cytometric cell cycle analysis, LNCaP; type: cell-based, human; details: tested 1, 5, 10, 20 μM, 48 h
[2] = test system: NCI-60 human tumor cell lines; assay: NCI-60 human tumor cell line anticancer drug screen; type: cell-based
A375 cells [3] = assay: Flow cytometric cell cycle analysis, A375; type: cell-based, human; details: A375, tested 1, 5, 10, 20 μM, 48 h
A375 cells [4] = assay: Melanoma colony-formation assay; type: cell-based, human; details: 14 days
Method in brief: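 A375 cells were plated at colony-forming density (2000 per well) in DMEM with FBS and antibiotic-antimycotic at 37 °C, 5% CO2. Test compound was added at 2, […], with matching DMSO dilution as vehicle control. After 14 days' growth, colonies were stained with 0.1% […] for 30 min, rinsed and counted with an automated colony counter.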

LNCaP cells [5] = assay: SRB antiproliferative assay, LNCaP prostate cancer cells; type: cell-based, human; details: 96 h, read-out: IC50 ± SEM LNCaP
Method in brief: (§1)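 Prostate cancer cells were grown in RPMI1640 with 10% FBS at 37 °C, 5% CO2. Cells were fixed with 10% TCA and stained with 0.4% SRB, and absorbance was read at 540 nm. IC50 came from nonlinear regression of % survival versus concentration.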

A375 melanoma tumors = assay: A375 melanoma xenograft in athymic nude mice; type: in vivo
DU 145 cells = assay: SRB antiproliferative assay, DU 145 prostate cancer cells; type: cell-based, human; details: read-out: IC50 ± SEM DU 145
Method in brief: as §1

PPC-1 cells = assay: SRB antiproliferative assay, PPC-1 prostate cancer cells; type: cell-based, human; details: read-out: IC50 ± SEM PPC-1
Method in brief: as §1

[6] = test system: three melanoma cell lines (B16-F1, A375, WM-164); assay: SRB assay, average over melanoma cell lines and selectivity vs fibroblast; type: cell-based, human, mouse; details: for Ratio = (IC50 of fibroblast cell)/(the average IC50 of melanoma cell lines): selectivity, fold
LPA1 = LPA1 (Homo sapiens, UniProt Q92633); assay: FLIPR intracellular calcium mobilization assay, LPA1-transfected Chem-1 cells; type: cell-based; details: for agonist activity on LPA1, in words: top concentration 10 μM, 15% activation of oleoyl-LPA Emax = agonist
Sequence of LPA1 (Q92633 whole entry, species assumed): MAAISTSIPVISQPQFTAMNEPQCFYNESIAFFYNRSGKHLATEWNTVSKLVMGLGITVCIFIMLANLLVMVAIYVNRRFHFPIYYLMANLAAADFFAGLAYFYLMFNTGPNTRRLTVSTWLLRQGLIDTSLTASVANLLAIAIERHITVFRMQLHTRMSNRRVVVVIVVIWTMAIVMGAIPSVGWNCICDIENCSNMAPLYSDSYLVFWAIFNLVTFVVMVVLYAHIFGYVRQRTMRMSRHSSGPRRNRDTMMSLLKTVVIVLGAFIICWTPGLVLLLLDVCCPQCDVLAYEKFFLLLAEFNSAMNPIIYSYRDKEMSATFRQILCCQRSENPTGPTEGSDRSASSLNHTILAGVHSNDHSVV

LPA5 = LPA5 (Homo sapiens, UniProt Q9H1C0); assay: FLIPR intracellular calcium mobilization assay, LPA5-transfected Chem-1 cells; type: cell-based; details: for agonist activity on LPA5, in words: top concentration 10 μM, 15% activation of oleoyl-LPA Emax = agonist
Sequence of LPA5 (Q9H1C0 whole entry, species assumed): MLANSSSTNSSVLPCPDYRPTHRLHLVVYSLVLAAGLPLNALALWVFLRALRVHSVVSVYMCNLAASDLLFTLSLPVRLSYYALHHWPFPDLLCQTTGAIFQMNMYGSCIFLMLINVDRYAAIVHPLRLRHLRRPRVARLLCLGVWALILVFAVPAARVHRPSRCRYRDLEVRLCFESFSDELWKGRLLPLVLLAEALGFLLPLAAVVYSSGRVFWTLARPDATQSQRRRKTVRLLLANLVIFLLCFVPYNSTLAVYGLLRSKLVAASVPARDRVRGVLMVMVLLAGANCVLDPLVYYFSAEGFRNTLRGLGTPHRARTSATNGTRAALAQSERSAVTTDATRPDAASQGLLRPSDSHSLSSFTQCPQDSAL

LPA3 = molecular target: T1, LPA3 (Homo sapiens, UniProt Q9UBY5); assay: FLIPR intracellular calcium mobilization assay, LPA3-transfected Chem-1 cells; type: cell-based; details: for agonist activity on LPA3, in words: top concentration 10 μM, 15% activation of oleoyl-LPA Emax = agonist
T1 sequence (Q9UBY5 1-353): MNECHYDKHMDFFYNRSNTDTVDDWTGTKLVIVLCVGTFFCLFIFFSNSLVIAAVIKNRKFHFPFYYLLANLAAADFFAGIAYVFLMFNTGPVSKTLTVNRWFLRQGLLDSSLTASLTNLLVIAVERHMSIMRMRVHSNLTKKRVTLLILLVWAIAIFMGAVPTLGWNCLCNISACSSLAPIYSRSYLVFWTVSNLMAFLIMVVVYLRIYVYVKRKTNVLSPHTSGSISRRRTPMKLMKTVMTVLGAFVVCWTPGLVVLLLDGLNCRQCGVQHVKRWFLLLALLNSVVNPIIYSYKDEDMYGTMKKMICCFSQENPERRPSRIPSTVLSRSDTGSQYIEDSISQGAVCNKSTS

RH7777 cells = assay: SRB assay, RH7777 control cells; type: cell-based; details: Homo sapiens, RH7777, 96 h, read-out: IC50 ± SEM RH7777
Method in brief: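 PC-3 cells were grown in RPMI1640 with 10% FBS, and RH7777 cells in DMEM with 10% FBS, both at 37 °C, 5% CO2. Cells were fixed with 10% TCA, stained with 0.4% SRB and read at 540 nm. IC50 came from nonlinear regression of % survival versus concentration.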

PC-3 cells = assay: SRB antiproliferative assay, PC-3 prostate cancer cells; type: cell-based, human; details: read-out: IC50 ± SEM PC-3
B16-F1 cells = assay: SRB antiproliferative assay, B16-F1 melanoma cells; type: cell-based, mouse; details: read-out: IC50 ± SEM B16-F1, 48 h, diastereomeric mixtures
Method in brief: (§2)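 Melanoma lines (human A375, WM-164; mouse B16-F1) and human dermal fibroblasts were grown in DMEM with 5% FBS, 1% antibiotic/antimycotic and bovine insulin (5 μg/mL) at 37 °C, 5% CO2. Diastereomeric mixtures were applied over a wide concentration range for 48 h. Cells were then TCA-fixed (10%), washed, air-dried overnight and SRB-stained, with absorbance read at 560 nm. IC50 (50% growth inhibition versus untreated) was obtained by nonlinear regression.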

WM-164 cells = assay: SRB antiproliferative assay, WM-164 melanoma cells; type: cell-based, human; details: read-out: IC50 ± SEM WM-164; SRB, 48 h, diastereomeric mixtures
Method in brief: as §2

A375 cells [7] = assay: SRB antiproliferative assay, A375 melanoma cells; type: cell-based, human; details: read-out: IC50 ± SEM A375; SRB, 48 h, diastereomeric mixtures
Method in brief: as §2

[8] = test system: four prostate cancer cell lines (DU 145, PC-3, LNCaP, PPC-1); assay: SRB assay, average over prostate cancer cell lines and selectivity vs RH7777; type: cell-based, human; details: for IC50: read-out: Aver. (average IC50 of four prostate cells IC50s), DU 145, PC-3, LNCaP, PPC-1; for Ratio = (IC50 of RH7777 cell)/(average IC50 of prostate cell lines): selectivity, fold
Method in brief: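 The control line was LPL receptor-negative RH7777 in DMEM/10% FBS. The prostate IC50s were averaged. Selectivity = IC50 in RH7777 divided by the average tumor-cell IC50.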

[9] = test system: Human dermal fibroblast cells; assay: SRB assay, fibroblast control cells; type: cell-based; details: read-out: IC50 ± SEM Fibroblast, 48 h, control cell line for melanoma
Method in brief: as §2

[10] = Fibroblast, read-out: Aver. (average IC50 of three melanoma cells IC50s)
[11] = against oleoyl-LPA at EC80, top concentration 10 μM
[12] = read-out: Aver. (average IC50 of three melanoma cells IC50s), B16-F1, A375, WM-164

Molecule: CCCCCCCCCCCCCCCCNC(=O)[C@@H]1CSC(c2ccc(NC(C)=O)cc2)N1 (mixture of isomers) [Compound 1b, (2RS,4R)-2-(4-Acetylamino-phenyl)-thiazolidine-4-carboxylic acid hexadecylamide]
- concentration at which accumulation of cells in sub-G1 phase became apparent (LNCaP cells [1]): 5 µM
- GI50 ([2]; read-out: GI50 melanoma): 0.13 to 1.48 µM
- GI50 ([2]; read-out: GI50 prostate cancer): 0.17 to 0.27 µM
- GI50 ([2]; read-out: GI50 range, all nine types of cancer cells): 0.12 to 10.9 µM
- concentration at which accumulation of cells in sub-G1 phase became apparent (A375 cells [3]): 5 µM
- inhibition of A375 colony formation (A375 cells [4]; 2 μM): effectively inhibit
- inhibition of A375 colony formation (A375 cells [4]; 100 μM): completely inhibited
- IC50 (LNCaP cells [5]; Homo sapiens, LNCaP): 1 ± 0.1 µM
- body weight change during the experiment (A375 melanoma tumors; nude mice, treatment groups): no significant body weight loss
- IC50 (DU 145 cells; Homo sapiens, DU-145, 96 h): 1.7 ± 0.1 µM
- IC50 (PPC-1 cells; Homo sapiens, PPC-1, 96 h): 0.4 ± 0.1 µM
- IC50 [6, 10]: 1.8 µM
- IC50 ([6]; Fibroblast, read-out: IC50 range over melanoma cell lines): 0.7 to 2.1 µM

Molecule: CN(C)/N=N/c1[nH]cnc1C(N)=O [DTIC, dacarbazine]
- tumor growth inhibition (A375 melanoma tumors; 60 mg/kg i.p. once daily, end of treatment, nude mice): 42%
- body weight change during the experiment (A375 melanoma tumors; mouse, in vivo): no significant body weight loss
- Antiproliferative activity on melanoma cell lines, in words ([6]; reference compounds, in vitro): inactive

Molecule: Cc1noc(-c2ccc(CSCCC(=O)O)cc2)c1NC(=O)OC(C)c1ccccc1Cl (stereo not shown) [Ki16425, reference compound]
- agonist activity on LPA1, in words (LPA1): did not show agonist effect
- agonist activity on LPA5, in words (LPA5): did not show agonist effect
- agonist activity on LPA3, in words (LPA3): did not show agonist effect

Molecule: (2RS,4R)-3-Acetyl-2-(4-acetylamino-phenyl)-thiazolidine-4-carboxylic acid hexadecylamide [Compound 4]
- IC50 (B16-F1 cells): 15 ± 0.8 µM
- IC50 (WM-164 cells): 20.4 ± 0.8 µM
- IC50 (LNCaP cells [5]; SRB, Table 2): 10.6 ± 0.6 µM
- IC50 (A375 cells [7]): 12.6 ± 0.5 µM
- IC50 (PC-3 cells; SRB, 96 h, Table 2): 9 ± 1.3 µM
- IC50 [8]: 10.3 µM
- Ratio = (IC50 of RH7777 cell)/(average IC50 of prostate cell lines) [8]: 1.3
- IC50 (DU 145 cells; SRB, 96 h, Table 2): 14.9 ± 2.2 µM
- IC50 [9]: 57.7 ± 1.3 µM
- IC50 (PPC-1 cells; SRB, 96 h, Table 2): 6.8 ± 0.8 µM
- IC50 [6, 12]: 16 µM
- Ratio = (IC50 of fibroblast cell)/(the average IC50 of melanoma cell lines) [6]: 3.6

Further lines, with some results ahead:

- IC50 (LNCaP cells [5]; Homo sapiens, LNCaP): 0.8 ± 0.1 µM
- IC50 (PC-3 cells; Homo sapiens, PC-3, 96 h): 1.8 ± 0.1 µM
- IC50 (DU 145 cells; Homo sapiens, DU-145, 96 h): 1.7 ± 0.1 µM
- IC50 (PPC-1 cells; Homo sapiens, PPC-1, 96 h): 0.4 ± 0.1 µM
Molecule: CCCCCCCCCCCCCCCCNC(=O)[C@@H]1CSC(c2cc(OC)c(OC)c(OC)c2)N1 (mixture of isomers) [Compound 3ad, (2RS,4R)-2-(3,4,5-Trimethoxy-phenyl)-thiazolidine-4-carboxylic acid hexadecylamide]
- antagonist activity on LPA1, in words (LPA1; [11]): did not exhibit any dose-dependent antagonist activity
- agonist activity on LPA1, in words (LPA1): did not exhibit any dose-dependent agonist activity
- antagonist activity on LPA5, in words (LPA5; [11]): did not exhibit any dose-dependent antagonist activity
- agonist activity on LPA5, in words (LPA5): did not exhibit any dose-dependent agonist activity
- concentration at which accumulation of cells in sub-G1 phase became apparent (LNCaP cells [1]): 5 µM
- antagonist activity on LPA3, in words (LPA3; [11]): did not exhibit any dose-dependent antagonist activity
- agonist activity on LPA3, in words (LPA3): did not exhibit any dose-dependent agonist activity
- IC50 (RH7777 cells): 7.2 ± 0.1 µM
- concentration at which accumulation of cells in sub-G1 phase became apparent (A375 cells [3]): 5 µM
- inhibition of A375 colony formation (A375 cells [4]; 2 μM): effectively inhibit
- inhibition of A375 colony formation (A375 cells [4]; 20 μM): almost completely inhibited
- inhibition of A375 colony formation (A375 cells [4]; 100 μM): completely inhibited
- IC50 [6, 10]: 1.2 µM

- IC50 (B16-F1 cells): 18.9 ± 1.3 µM
- IC50 (WM-164 cells): 10.7 ± 0.9 µM
- IC50 (LNCaP cells [5]; SRB, Table 2): 1.8 ± 0.1 µM
- IC50 (A375 cells [7]): 20.6 ± 2.1 µM
- IC50 (PC-3 cells; SRB, 96 h, Table 2): 3.7 ± 0.2 µM
- IC50 [8]: 2.6 µM
- Ratio = (IC50 of RH7777 cell)/(average IC50 of prostate cell lines) [8]: 3.6
- IC50 (DU 145 cells; SRB, 96 h, Table 2): 3.9 ± 0.4 µM
- IC50 (PPC-1 cells; SRB, 96 h, Table 2): 0.8 ± 0.1 µM
Molecule: (2RS,4R)-2-(4-Acetylamino-phenyl)-thiazolidine-4-carboxylic acid (1-methyl-octadecyl)-amide [Compound 3ia]
- fold decrease in potency compared with 1b, prostate cancer cells ([8]; from average IC50): 2.4 fold
- IC50 [9]: > 100 µM
- fold decrease in potency compared with 1b, melanoma cells ([6]; from average IC50): 9.3 fold
- IC50 [6, 12]: 16.7 µM

- IC50 (B16-F1 cells): 3.9 ± 0.3 µM
- IC50 (WM-164 cells): 1.7 ± 0.1 µM
- IC50 (LNCaP cells [5]; SRB, Table 2): 3.5 ± 0.7 µM
- IC50 (A375 cells [7]): 2.1 ± 0.1 µM
- IC50 (PC-3 cells; SRB, 96 h, Table 2): 2.1 ± 0.1 µM
- IC50 [8]: 2.3 µM
- Ratio = (IC50 of RH7777 cell)/(average IC50 of prostate cell lines) [8]: 2.4
- IC50 (DU 145 cells; SRB, 96 h, Table 2): 1.9 ± 0.3 µM
- IC50 (PPC-1 cells; SRB, 96 h, Table 2): 1.6 ± 0.1 µM
Molecule: (2RS,4R)-2-(4-Acetylamino-phenyl)-thiazolidine-4-carboxylic acid-(9H-fluoren-2-yl)-amide [Compound 3id]
- IC50 [9]: 28.9 ± 1 µM
- IC50 [6, 12]: 2.6 µM
- Ratio = (IC50 of fibroblast cell)/(the average IC50 of melanoma cell lines) [6]: 11.3
